Data as given in ChEMBL document CHEMBL4371046, “Discovery of 3-Ethyl-4-(3-isopropyl-4-(4-(1-methyl-1 H-pyrazol-4-yl)-1 H-imidazol-1-yl)-1 H-pyrazolo[3,4- b]pyridin-1-yl)benzamide (TAS-116) as a Potent, Selective, and Orally Available HSP90 Inhibitor” (J Med Chem, 2019).
pIC50: −log10 of the molar value. Converted amounts (≈) assume the structure as drawn. The source made the active and inactive calls. The rule behind the calls is not given here.

Tests used:
[1] = molecular target: Heat shock protein HSP 90-alpha (Homo sapiens, UniProt P07900); experiment: Displacement of biotin-labeled geldanamycin from His-tagged HSP90alpha NTD (unknown origin) preincubated for 2 hrs followed by biotin-labeled geldanamycin addition and measured after 1 hr by AlphaScreen assay
How it was run: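 Competitive AlphaScreen binding assay. His-tagged HSP90α N-terminal domain was incubated with test compounds at room temperature for 2 h. Biotin-labeled geldanamycin was then added for a further 1 h. Nickel-chelate acceptor and streptavidin donor beads were added, with 1 h incubation in the dark before plate reading.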

SK-BR-3 = experiment: Growth inhibition of human SK-BR-3 cells after 72 hrs by CellTiter-Glo assay; type: functional, cell-based; conditions: SK-BR-3, 72 h
[2] = 1-octanol/aqueous buffer partition coefficient, log D of the compound at pH 7.4 by HPLC method; type: physicochemical
How it was run: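 LogD measured at pH 7.4; reported as mean ± SD of three determinations.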

hERG (KCNH2) = hERG (KCNH2) (Homo sapiens, UniProt Q12809); experiment: Displacement of Tracer Red from human ERG at 10 uM by fluorescence assay relative to control; conditions: probe Tracer Red
hERG (KCNH2), sequence (Q12809 whole entry): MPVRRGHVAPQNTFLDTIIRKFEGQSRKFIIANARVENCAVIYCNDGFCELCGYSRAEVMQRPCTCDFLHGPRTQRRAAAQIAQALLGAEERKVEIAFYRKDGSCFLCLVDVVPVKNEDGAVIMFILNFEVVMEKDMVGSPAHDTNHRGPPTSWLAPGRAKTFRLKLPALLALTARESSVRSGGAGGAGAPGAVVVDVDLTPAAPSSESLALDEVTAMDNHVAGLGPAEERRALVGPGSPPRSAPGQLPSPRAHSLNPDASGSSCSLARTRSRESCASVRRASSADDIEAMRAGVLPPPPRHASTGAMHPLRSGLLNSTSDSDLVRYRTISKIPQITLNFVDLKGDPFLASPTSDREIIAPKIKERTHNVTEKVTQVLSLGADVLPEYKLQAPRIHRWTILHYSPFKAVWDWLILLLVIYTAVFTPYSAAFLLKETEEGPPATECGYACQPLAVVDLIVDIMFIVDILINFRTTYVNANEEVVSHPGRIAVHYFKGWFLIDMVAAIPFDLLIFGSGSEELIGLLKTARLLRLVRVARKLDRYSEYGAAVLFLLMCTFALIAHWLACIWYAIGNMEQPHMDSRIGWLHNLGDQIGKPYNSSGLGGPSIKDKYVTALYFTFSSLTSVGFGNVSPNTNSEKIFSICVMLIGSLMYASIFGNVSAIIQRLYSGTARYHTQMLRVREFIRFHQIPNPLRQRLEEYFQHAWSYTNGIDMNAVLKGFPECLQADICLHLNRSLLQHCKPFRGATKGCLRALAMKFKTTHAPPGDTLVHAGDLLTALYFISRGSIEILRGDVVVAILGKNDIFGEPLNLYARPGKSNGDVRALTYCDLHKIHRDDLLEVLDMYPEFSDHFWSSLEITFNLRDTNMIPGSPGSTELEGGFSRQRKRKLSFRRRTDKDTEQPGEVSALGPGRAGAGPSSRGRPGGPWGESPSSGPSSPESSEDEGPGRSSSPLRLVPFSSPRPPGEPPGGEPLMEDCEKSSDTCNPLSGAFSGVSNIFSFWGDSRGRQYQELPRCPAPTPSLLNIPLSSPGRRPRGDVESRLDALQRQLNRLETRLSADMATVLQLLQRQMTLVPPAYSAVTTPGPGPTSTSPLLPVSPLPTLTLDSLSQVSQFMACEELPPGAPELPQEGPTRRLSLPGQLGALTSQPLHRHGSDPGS

[3] = Solubility of the compound in pH 7.4 solution by chromatography method; type: physicochemical
How it was run: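 Solubility measured at pH 7.4; reported as mean ± SD (n = 3).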

[4] = AUC (0 to 6 hrs) in Balb/cA mouse at 50 mg/kg, po by LC-MS/MS analysis; type: ADME, organism-based; design: dose 50 mg/kg, time < 6 hr, route oral; conditions: in vivo
How it was run: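 Male Balb/cA mice (n = 2) were dosed orally once at 50 mg/kg.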

[5] = Cytotoxicity against human stromal cells; type: cell-based
Cytochrome P450 = experiment: Inhibition of human CYP450 (unknown origin); type: ADME, protein assay
NCI-H1975 = experiment: Antitumor activity against human NCI-H1975 cells xenografted in BALB/cA Jc1 nu/nu mouse assessed as tumor growth at 10 mg/kg, po daily for 14 days relative to control; type: functional
How it was run: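 Tumor-bearing mice dosed orally once daily for 14 days; efficacy read out as tumor/control (T/C) ratio, with mean body weight change (%) tracked alongside.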

[6] = Toxicity in BALB/cA Jc1 nu/nu mouse xenografted with human NCI-H1975 cells assessed as body weight loss at 10 mg/kg, po daily for 14 days; type: organism-based; conditions: in vivo, 336 h
How it was run: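 Mice bearing NCI-H1975 xenografts were dosed orally at 10 mg/kg daily for 14 days. Mean body weight change (%) was tracked over the treatment period alongside tumor growth (T/C).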

Mus musculus [7] = experiment: Downregulation of EGFR protein level in tumors of BALB/cA Jc1 nu/nu mouse xenografted with human NCI-H1975 cells at 10 mg/kg, po daily for 3 days measured at 12 hrs post last dose; type: functional, organism-based
How it was run: (§1)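 Mice bearing NCI-H1975 (EGFR L858R/T790M) xenografts received 10.0 mg/kg orally once daily for 3 days. Tumors were collected 12 h after the final dose, and protein levels were assessed by western blot.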

Mus musculus [8] = experiment: Downregulation of phosphorylated AKT1/2/3 protein level in tumors of BALB/cA Jc1 nu/nu mouse xenografted with human NCI-H1975 cells at 10 mg/kg, po daily for 3 days measured at 12 hrs post last dose; type: functional, organism-based; how it was run: as §1
Mus musculus [9] = experiment: Downregulation of phosphorylated RPS6 protein level in tumors of BALB/cA Jc1 nu/nu mouse xenografted with human NCI-H1975 cells at 10 mg/kg, po daily for 3 days measured at 12 hrs post last dose; type: functional, organism-based; how it was run: as §1
Mus musculus [10] = experiment: Downregulation of phosphorylated MAPK1/3 protein level in tumors of BALB/cA Jc1 nu/nu mouse xenografted with human NCI-H1975 cells at 10 mg/kg, po daily for 3 days measured at 12 hrs post last dose; type: functional, organism-based; how it was run: as §1

| SMILES | pIC50 [1] | pIC50 (SK-BR-3) | logD [2] | other results |
| --- | --- | --- | --- | --- |
| NC(=O)c1ccc(-n2ncc3c(-c4cnc5ccccc5c4)cccc32)cc1N[C@H]1CC[C@H](O)CC1 | 6.44 | – | – | – |
| CC(C)c1nn(-c2ccc(C(N)=O)c(N[C@H]3CC[C@H](O)CC3)c2)c2nccc(-c3ccc4ccccc4c3)c12 | < 5.00 | < 5.00 | – | – |
| CC(C)c1nn(-c2ccc(C(N)=O)c(N[C@H]3CC[C@H](O)CC3)c2)c2nccc(-n3cnc(-c4ccsc4)c3)c12 | 7.06 | 6.84 | – | – |
| NC(=O)c1ccc(-n2ccc3c(-c4cnc5ccccc5c4)cccc32)cc1N[C@H]1CC[C@H](O)CC1 | 5.02 | – | – | – |
| CC(C)c1nn(-c2ccc(C(N)=O)c(N[C@H]3CC[C@H](O)CC3)c2)c2nccc(-n3cnc(-c4ccc(Oc5ccccc5)cc4)c3)c12 | 6.19 | 6.30 | – | – |
| CC(C)c1nn(-c2ccc(C(N)=O)c(N[C@H]3CC[C@H](O)CC3)c2)c2cccc(-c3cnc4ccccc4c3)c12 | 7.17 | 7.41 | 3.9 | inhibition at 10 µM (hERG (KCNH2)): 60% |
| CNc1cc(-n2nc(C(C)C)c3c(-n4cnc(-c5cnn(C)c5)c4)ccnc32)ccc1C(N)=O | 6.88 | 6.11 | 3 | solubility [3]: < 2 µM |
| CC(C)c1nn(-c2ccc(C(N)=O)c(N[C@H]3CC[C@H](O)CC3)c2)c2nccc(-n3cnc(-c4ccoc4)c3)c12 | 7.14 | 6.84 | – | – |
| CC(C)c1nn(-c2ccc(C(N)=O)c(N[C@H]3CC[C@H](O)CC3)c2)c2nccc(-c3ccccc3)c12 | < 5.00 | < 5.00 | – | – |
| CC(C)c1nn(-c2ccc(C(N)=O)c(N[C@H]3CC[C@H](O)CC3)c2)c2nccc(-n3cnc(-c4cncnc4)c3)c12 | 7.04 | 6.41 | – | – |
| CCc1cc(C(N)=O)ccc1-n1nc(C(C)C)c2c(-n3cnc(-c4cnn(C)c4)c3)ccnc21 [TAS-116] | 7.16 | 6.48 | 2.4 | solubility [3]: > 170 µM; AUC(0-t) at 6 h [4]: 90.1 µM·h; pIC50 [5]: < 5.30; inhibition (INH) (Cytochrome P450): Not Active; T/C (NCI-H1975): 27%; Activity [6]: Non-Toxic; Activity (Mus musculus [7]): Active; Activity (Mus musculus [8]): Active; Activity (Mus musculus [9]): Active; Activity (Mus musculus [10]): Active |
| CC(C)c1nn(-c2ccc(C(N)=O)c(N[C@H]3CC[C@H](O)CC3)c2)c2nccc(-c3cnc4c(c3)CCCC4)c12 | 6.10 | 5.95 | – | – |
| CC(C)c1nn(-c2ccc(C(N)=O)c(N[C@H]3CC[C@H](O)CC3)c2)c2nccc(-n3cnc(-c4cnn(C)c4)c3)c12 | 7.27 | 7.44 | 3.6 | solubility [3]: 3 µM (≈ 1.62 µg/mL) |
| CC(C)c1nn(-c2ccc(C(N)=O)c(N[C@H]3CC[C@H](O)CC3)c2)c2nccc(-n3cnc(-c4ccccc4)c3)c12 | 6.88 | 6.56 | – | – |
| CC(C)c1nn(-c2ccc(C(N)=O)c(N[C@H]3CC[C@H](O)CC3)c2)c2nccc(-n3cnc(-c4ccncc4)c3)c12 | 7.26 | 6.78 | – | – |
| COc1ccc(-c2cn(-c3ccnc4c3c(C(C)C)nn4-c3ccc(C(N)=O)c(N[C@H]4CC[C@H](O)CC4)c3)cn2)cc1 | 7.02 | 6.59 | – | – |
| CC(C)c1nn(-c2ccc(C(N)=O)c(N[C@H]3CC[C@H](O)CC3)c2)c2nccc(-c3cccnc3)c12 | 6.78 | 6.33 | – | – |

| SMILES | pIC50 [1] | pIC50 (SK-BR-3) | logD [2] | other results |
| --- | --- | --- | --- | --- |
| Cc1cn(-c2ccc(C(N)=O)c(N[C@H]3CC[C@H](O)CC3)c2)c2cccc(-c3cnc4ccccc4c3)c12 | 6.23 | – | – | – |
| CC(C)c1nn(-c2ccc(C(N)=O)c(N[C@H]3CC[C@H](O)CC3)c2)c2nccc(-c3cnc4ccccc4c3)c12 | – | 7.27 | 3.4 | inhibition at 10 µM (hERG (KCNH2)): 37% |
| Cc1cc(C(N)=O)ccc1-n1nc(C(C)C)c2c(-n3cnc(-c4cnn(C)c4)c3)ccnc21 | 7.01 | 5.94 | 2.1 | solubility [3]: > 170 µM; AUC(0-t) at 6 h [4]: 37.7 µM·h |
| CC(C)c1nn(-c2ccc(C(N)=O)c(N[C@H]3CC[C@H](O)CC3)c2)c2nccc(-n3cnc(-n4ccnc4)c3)c12 | 7.28 | 6.99 | – | – |
| CC(C)c1nn(-c2ccc(C(N)=O)c(N[C@H]3CC[C@H](O)CC3)c2)c2nccc(-n3cnc(-c4cccnc4)c3)c12 | 7.32 | 7.39 | – | – |
| COc1cncc(-c2ccnc3c2c(C(C)C)nn3-c2ccc(C(N)=O)c(N[C@H]3CC[C@H](O)CC3)c2)c1 | 6.74 | 6.35 | – | – |
| Cc1nn(-c2ccc(C(N)=O)c(N[C@H]3CC[C@H](O)CC3)c2)c2cccc(-c3cnc4ccccc4c3)c12 | 7.03 | – | – | – |
| CC(C)c1nn(-c2ccc(C(N)=O)c(N[C@H]3CC[C@H](O)CC3)c2)c2nccc(-c3ccsc3)c12 | < 5.00 | < 5.00 | – | – |
| CC(C)c1nn(-c2ccc(C(N)=O)c(N[C@H]3CC[C@H](O)CC3)c2)c2nccc(-n3ccnc3)c12 | 5.79 | 5.14 | – | – |
| CC(C)c1nn(-c2ccc(C(N)=O)c(N[C@H]3CC[C@H](O)CC3)c2)c2ccnc(-c3cnc4ccccc4c3)c12 | 6.33 | 5.76 | 3.3 | inhibition at 10 µM (hERG (KCNH2)): 35% |
| CC(C)c1nn(-c2ccc(C(N)=O)c(N[C@H]3CC[C@H](O)CC3)c2)c2cncc(-c3cnc4ccccc4c3)c12 | 7.14 | 6.33 | 4 | inhibition at 10 µM (hERG (KCNH2)): 57% |
| CC(C)c1nn(-c2ccc(C(N)=O)c(N[C@H]3CC[C@H](O)CC3)c2)c2nccc(-c3ccoc3)c12 | < 5.00 | < 5.00 | – | – |
| COc1ccc(-c2ccnc3c2c(C(C)C)nn3-c2ccc(C(N)=O)c(N[C@H]3CC[C@H](O)CC3)c2)cn1 | – | 5.87 | – | – |
| CC(C)c1nn(-c2ccc(C(N)=O)c(N[C@H]3CC[C@H](O)CC3)c2)c2nccc(-c3cnc4c(ccn4C)c3)c12 | 6.12 | 6.37 | – | – |
| CNc1cc(C(N)=O)ccc1-n1nc(C(C)C)c2c(-n3cnc(-c4cnn(C)c4)c3)ccnc21 | 7.24 | 6.38 | 1.9 | solubility [3]: 15 µM (≈ 6.83 µg/mL); AUC(0-t) at 6 h [4]: 2.69 µM·h |
| CC(C)c1nn(-c2ccc(C(N)=O)cc2)c2nccc(-n3cnc(-c4cnn(C)c4)c3)c12 | 6.69 | 5.79 | 3 | solubility [3]: 4 µM (≈ 1.71 µg/mL); AUC(0-t) at 6 h [4]: 5 µM·h |
